# Assay results as given in PubChem BioAssay.
# The source made the active and inactive calls.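 The calls were made as follows, unless noted: active = viability at or under a set limit in both replicates, limit being median viability minus 3 SD (cut at about 48% in these data, passing the limit was not always enough); inconclusive = at or under the limit in just one replicate; inactive = at or above the limit in both replicates.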
# Assays:
# [1] = SK-BR-3 cell growth inhibitors, pilot screen, 24 h, human (AID 572;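 active = viability at or below 10% of carrier control in both of two separate runs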;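 also: compound exposure lasted between 18 and 24 h rather than exactly 24 h; 100% = carrier-treated control wells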); conditions: SK-BR-3 viability, CellTiter-Glo luminescence, at 10 µM, stronger effect = lower value
# [2] = HUVEC growth inhibition – cell-based, human, primary screen (AID 575;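 active = viability at or below 30% in both replicate assays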;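 also: 100% = median of untreated cell wells with 0.1% DMSO on each plate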); conditions: HUVEC proliferation, CellTiter-Glo luminescence, 72 h; at 10 µM; stronger effect = lower value
# Outline: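 Test system: primary human umbilical vein endothelial cells. Quantity: 1250 cells/well. Compound: single 10 µM dose, 0.1% DMSO, from 5x medium stock. Timing: 72 h treatment at 37 °C. Detection: ATP-based CellTiter-Glo luminescent read. Benchmarks: vehicle and MePR control wells. Format: 384-well plates coated with collagen.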
# [3] = growth inhibitors of H69AR lung tumor, primary screen, human, duplicate replicates (AID 580); conditions: H69AR lung tumor cells viability, ATP luminescence, 72 h; at 10 µM; stronger effect = lower value;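 also: 100% = mean luminescence of untreated wells and 0% = no signal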
# [4] = reversal of MRP1-mediated doxorubicin resistance, pilot screen, H69AR cells, doxorubicin co-treatment (AID 601;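 active = viability loss from added drug above about 55%, and viability with drug at most 40%, in both replicates, limit read from the data, passing the limit was not always enough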); conditions: CellTiter-Glo, 72 h, at 10 µM; for differential viability (reversal): stronger effect = higher value
# [5] = 384-well plate pilot, post-Golgi transport modulator project, inhibition of yeast transport mutant growth (AID 636; in the data active = inhibition above about 31%); conditions: absorbance 615 nm, about 18 h, stronger effect = higher value
# [6] = growth suppression of yeast trafficking mutant, preliminary HTS, modulators of trafficking downstream of Golgi apparatus project, 1536-format plate, OD 615 nm (AID 637; in the data active = inhibition above about 30%); conditions: yeast transport mutant growth, absorbance 615 nm, 18 h; stronger effect = higher value
# [7] = H69AR cells + 2 uM doxorubicin, measured here: viability with 2 uM doxorubicin, stronger effect = lower value
# [8] = H69AR cells, compound alone cytotoxicity
Structure (SMILES),viability [1],viability [2],viability [3],differential viability (reversal) ([4]; H69AR cells + 2 uM doxorubicin),"viability [4, 7]","viability [4, 8]",inhibition [5],inhibition [6]
Cc1cc(NS(=O)(=O)c2ccc(N)cc2)no1,111% (inactive),98.9% (inactive),88.9% (inactive),-12.6% (inactive),101%,88.9%,1.56% (inactive),-3.5% (inactive)
O=C(NCC1CCCO1)c1cc(-c2ccncc2)nc2ccc(S(=O)(=O)N3CCOCC3)cc12 (centres undefined),106% (inactive),111% (inactive),95.8% (inactive),8.86% (inactive),87%,95.8%,-7.87% (inactive),4.18% (inactive)
O=C(C1CCN(C2CC(=O)N(c3ccc(F)cc3)C2=O)CC1)N1CCOCC1 (centres undefined),106% (inactive),105% (inactive),101% (inactive),4.69% (inactive),96.2%,101%,-1.43% (inactive),4.43% (inactive)
CCN(CC)C(=O)C1=C(C)Nc2nnnn2C1c1cccnc1 (centres undefined),94% (inactive),109% (inactive),93.8% (inactive),4.5% (inactive),89.3%,93.8%,0.52% (inactive),3.11% (inactive)
CCc1noc(C)c1C(=O)NCCc1ccc(OC)c(OC)c1,87% (inactive),104% (inactive),104% (inactive),16.7% (inactive),87%,104%,-8.49% (inactive),2.58% (inactive)
CSc1oc(-c2ccccc2)nc1S(=O)(=O)c1ccc(F)cc1,92% (inactive),73.2% (inactive),82.6% (inactive),0.495% (inactive),82.1%,82.6%,-6.3% (inactive),-1.61% (inactive)
CC[C@H](C)C(=O)O[C@H]1C[C@@H](C)C=C2C=C[C@H](C)[C@H](CC[C@@H]3C[C@@H](O)CC(=O)O3)[C@H]21,110% (inactive),50.6% (inactive),72.2% (inactive),-6.58% (inactive),78.7%,72.2%,-1.82% (inactive),2.83% (inactive)
CC(=O)NC(C)C(=O)OCc1ccc(Cl)cc1Cl (centres undefined),66% (inactive),99.5% (inactive),103% (inactive),7.35% (inactive),95.2%,103%,-4.79% (inactive),-1.27% (inactive)
O=C(c1ccc(F)cc1)C1CCN(CCn2c(=O)[nH]c3ccccc3c2=O)CC1,94% (inactive),89.5% (inactive),96.2% (inactive),1.93% (inactive),94.3%,96.2%,-2.73% (inactive),1.33% (inactive)
CN(C)CCCC1(c2ccc(F)cc2)OCc2cc(C#N)ccc21 (centres undefined),79% (inactive),73.3% (inactive),103% (inactive),17.6% (inactive),85.7%,103%,-1.56% (inactive),-2.5% (inactive)
Cc1cc(C(=O)NCc2cccnc2)no1,77% (inactive),108% (inactive),99.2% (inactive),6.27% (inactive),93%,99.2%,-4.52% (inactive),1.61% (inactive)
O=S(=O)(c1ccc(Br)s1)N1CCN(c2ccccc2)CC1,90% (inactive),96.9% (inactive),87.6% (inactive),-4.09% (inactive),91.7%,87.6%,-3.78% (inactive),-3.27% (inactive)
CC(=O)OCC[N+](C)(C)C,102% (inactive),96.7% (inactive),92.5% (inactive),-8.23% (inactive),101%,92.5%,1.95% (inactive),-2.5% (inactive)
O=C1c2ccccc2C(=O)N1CCN1CCCCC1,98% (inactive),129% (inactive),103% (inactive),4.01% (inactive),99.4%,103%,3.38% (inactive),-1.64% (inactive)
CCOC(=O)c1ccc(NC(=O)CCc2nc(-c3ccc(C)cc3)no2)cc1,85% (inactive),38% (inactive),94.3% (inactive),5.47% (inactive),88.8%,94.3%,-3.29% (inactive),3.93% (inactive)
Cn1c(Cc2ccccc2)nnc1SCC(=O)N1CCOCC1,91% (inactive),95.6% (inactive),101% (inactive),6.17% (inactive),94.8%,101%,-1.08% (inactive),28.7% (inactive)
CCCC(=O)n1nc(-c2ccc(OC)cc2)nc1N,101% (inactive),93.6% (inactive),105% (inactive),7% (inactive),98.3%,105%,-1.56% (inactive),5.74% (inactive)
CCCc1cc(N2CCCC2)n2nc(C)c(-c3ccccc3)c2n1,64% (inactive),94.7% (inactive),76.6% (inactive),-3.64% (inactive),80.2%,76.6%,-4.93% (inactive),5.27% (inactive)
